In ChEMBL document CHEMBL1667769, “Sodium [2'-[(cyclopropanecarbonyl-ethyl-amino)-methyl]-4'-(6-ethoxy-pyridin-3-yl)-6-methoxy-biphenyl-3-yl]-acetate (AM432): a potent, selective prostaglandin D2 receptor antagonist” (Bioorg Med Chem Lett, 2011):

How the values were obtained:
[1] = target: T1, Prostaglandin D2 receptor 2 (Homo sapiens, UniProt Q9Y5Y4); assay: Displacement of [3H]PGD2 from human CRTh2 receptor expressed in 293 cells by liquid scintillation counting in presence of 0.2 % HSA; assay type: cell-based, HEK293
T1 sequence (Q9Y5Y4 whole entry): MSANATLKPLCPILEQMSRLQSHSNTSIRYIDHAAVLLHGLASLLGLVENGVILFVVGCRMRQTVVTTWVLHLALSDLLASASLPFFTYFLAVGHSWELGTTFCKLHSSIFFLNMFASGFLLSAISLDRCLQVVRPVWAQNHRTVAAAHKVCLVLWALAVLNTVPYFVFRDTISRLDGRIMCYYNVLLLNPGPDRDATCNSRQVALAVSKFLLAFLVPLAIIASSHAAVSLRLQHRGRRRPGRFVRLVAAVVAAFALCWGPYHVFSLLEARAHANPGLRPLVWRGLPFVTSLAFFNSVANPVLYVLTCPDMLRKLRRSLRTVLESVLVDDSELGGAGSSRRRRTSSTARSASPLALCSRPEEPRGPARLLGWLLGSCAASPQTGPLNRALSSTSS
Method in brief: (§1)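 Membranes from 293 cells stably expressing human DP₂ incubated with [³H]-PGD₂ and increasing compound concentrations. Membranes harvested and washed; bound [³H]-PGD₂ counted. IC₅₀ taken as concentration giving 50% inhibition of binding. Run without and with 0.2% human serum albumin. Values averaged from three experiments (five for the lead).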

[2] = target: T1, Prostaglandin D2 receptor 2; assay: Displacement of [3H]PGD2 from human CRTh2 receptor expressed in 293 cells by liquid scintillation counting; assay type: cell-based, HEK293; method in brief: as §1

SMILES | IC50 [1] | IC50 [2]
CCN(Cc1cc(-c2ncc(OC)cn2)ccc1-c1cc(CC(=O)O)ccc1OC)C(=O)C1CC1 | 107 nM | 27 nM
CCN(Cc1cc(S(C)(=O)=O)ccc1-c1cc(CC(=O)O)ccc1OC)C(=O)OCc1ccccc1 | 7 nM | 5 nM
CCN(Cc1cc(-c2cnc3ccccc3c2)ccc1-c1cc(CC(=O)O)ccc1OC)C(=O)C1CC1 | 52 nM | 7 nM

More lines, now with the values ahead:

IC50 [1] | IC50 [2] | SMILES
24 nM | 12 nM | CCN(Cc1cc(C(C)(C)O)ccc1-c1cc(CC(=O)O)ccc1OC)C(=O)OCc1ccccc1
254 nM | 8 nM | CCN(Cc1cc(C(=O)O)ccc1-c1cc(CC(=O)O)ccc1OC)C(=O)OCc1ccccc1
9 nM | 1 nM | CCN(Cc1cc(F)ccc1-c1cc(CC(=O)O)ccc1OC)C(=O)OCc1ccccc1
